Assay results pooled from the literature.
Lines come from different studies, so protocols differ.
Read-out: enzyme activity
Mode: inhibitor
SRC: Proto-oncogene tyrosine-protein kinase Src (SRC, Homo sapiens, UniProt P12931)
SRC T341M: Proto-oncogene tyrosine-protein kinase Src (SRC, Homo sapiens, UniProt P12931, T341M)

Cc1sc(C(=O)NC2COC2)cc1-n1cc(NC(=O)Nc2c(F)cccc2Cl)cn1 — remaining activity (SRC; 10 µM): 96.6%
Cc1[nH]c(/C=C2\C(=O)Nc3ccc(F)cc32)c(C)c1C(=O)N[C@H]1CCN(C(=O)N(C)C)C1 — remaining activity (SRC; 0.1 µM): 109%
Cc1ccc(NC(=O)c2ccc(C)c(C(F)(F)F)c2)cc1C#Cc1nn(C2CCC(O)CC2)c2ncnc(N)c12 (stereo not drawn) — remaining activity (SRC; 10 µM): 0%
CC(C)(C)c1nc(-c2cccc(NS(=O)(=O)c3c(F)cccc3F)c2F)c(-c2ccnc(N)n2)s1 — remaining activity (SRC; radiometric; 1 µM): 68%
COc1cc(Nc2cnc(C#N)c(O[C@H](C)CN(C)C)n2)ncc1-c1cnn(C)c1 — remaining activity (SRC; radiometric; 1 µM): 81%
Nc1nc(NC2CCCCC2)sc1C(=O)c1ccccc1 — remaining activity (SRC; 10 µM): 99%
O=C(Nc1cnn(-c2csc(C(=O)NC3COC3)c2)c1)Nc1c(F)cccc1Cl — remaining activity (SRC; 5 µM): 98.4%
Cc1cnc(NC2CCOCC2)nc1-n1cnc(C(=O)NC(CN)c2cc(F)cc(Cl)c2)c1 (stereo not drawn) — remaining activity (SRC T341M; radiometric; 1 µM): 103%
Cn1c(=O)n(-c2ccc(C(C)(C)C#N)cc2)c2c3cc(-c4cnc5ccccc5c4)ccc3ncc21 — remaining activity (SRC; 10 µM): 121%
O=c1cc(-c2cccc3c2Sc2ccccc2S3)oc(N2CCOCC2)c1 — remaining activity (SRC; 0.5 µM): 106%
FC(F)c1nc2ccccc2n1-c1nc(N2CCOCC2)nc(N2CCOCC2)n1 — remaining activity (SRC; 10 µM): 104%
CCCOc1ccc(OC)c(F)c1C(=O)c1ccc(C(=O)N[C@@H]2CNC[C@H]2NC(=O)c2ccc3[nH]ncc3c2)cc1 — remaining activity (SRC T341M; 10 µM): 53%
